The record followed here is ChEMBL document CHEMBL1153564 (Antimicrob Agents Chemother, 2008).

≈ marks a conversion by molar mass, not a printed value. Calls of active or inactive are those of the source. The calls are words filed in the database; no cut-off is given here. Starred links: 1 amine or outer side, 2 acyl side, 3 side chain; linkers in the order of their positions; H or OH if unused. Positions of bridges follow the written chain, without caps; N, C: chain ends. Non-standard residues stand in square brackets, D forms with d. Residues, ends and D or L forms follow the SMILES beside them. *: point of attachment. pTerphenylCO(4''-OnC5H11) = CCCCCOc1ccc(-c2ccc(-c3ccc(C(=O)*)cc3)cc2)cc1; Orn(4R-OH,5R-OH) = O=C([C@H](C[C@@H](O)[C@@H](O)N[*:3])N[*:1])[*:2]; hTyr(3S-OH,4S-OH) = N[C@H](C(=O)O)[C@H](O)[C@@H](O)c1ccc(O)cc1; Pro(3S-OH,4S-Me) = C[C@H]1CN[C@H](C(=O)O)[C@H]1O; Hyp = O=C(O)[C@@H]1C[C@@H](O)CN1

In data set [1] the test system is Candida albicans. Description: Antifungal activity against Candida albicans K-1 infected in neutropenic ICR/Swiss mouse candidiasis model assessed as reduction of […] in kidney at 20 mg/kg, ip administered 2 hrs postinfection as single dose measured within 1 to 4 hrs post dosing by time-kill assay. Also noted: dose 20 mg/kg. It counts as functional, organism-based. The gist of the method:
(§1)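 Single ip dose (20, 5 or 1.25 mg/kg) given 2 h after iv infection of neutropenic mice with K-1. Three treated and three control mice were sampled at intervals over 96 h for kidney CFU. PAFE is the time for treated burden to rise 1 log10 after serum levels fall below MIC, minus the same time in controls. Free drug was taken as 1%.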

For data set [2], the system named is Nakaseomyces glabratus. Briefly: Antifungal activity against Candida glabrata 570 infected in neutropenic ICR/Swiss mouse candidiasis model assessed as dose required to maintain […] of 1.83 +/- 0.54 log10CFU per kidney administered intraperitoneally every 24 hrs up to 4 days measured per 24 hrs. It counts as functional.
The subject of data set [3] is Nakaseomyces glabratus. Description: Antifungal activity against Candida glabrata 5592 infected in neutropenic ICR/Swiss mouse candidiasis model assessed as dose required to maintain […] of 1.83 +/- 0.54 log10CFU per kidney administered intraperitoneally every 24 hrs up to 4 days measured per 24 hrs. It counts as functional.
Data set [4] relates to Candida albicans. Description: Antifungal activity against Candida albicans K-1 infected in neutropenic ICR/Swiss mouse candidiasis model assessed as suppression of fungal regrowth at 20 mg/kg, ip administered 2 hrs postinfection as single dose by time-kill assay. The arrangement: dose 20 mg/kg. Format: functional, organism-based. A digest of the protocol:
as §1

Data set [5] deals with Candida albicans. Description: Antifungal activity against Candida albicans K-1 infected in neutropenic ICR/Swiss mouse candidiasis model assessed as suppression of fungal regrowth at 1.25 mg/kg, ip administered 2 hrs postinfection as single dose by time-kill assay. Format: functional, organism-based. The arrangement: dose 1.25 mg/kg. The gist of the method: (§2)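 Single ip dose of 1.25, 5 or 20 mg/kg given 2 h after iv infection of neutropenic mice. Groups of 3 treated and 3 control mice sampled at 1–24 h intervals over 96 h. Kidney homogenates plated on SDA, 24 h at 35°C. PAFE = time for treated burden to rise 1 log10 CFU/kidney after serum level fell below MIC, minus the same time in controls.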

Data set [6] relates to Nakaseomyces glabratus. Description: Antifungal activity against Candida glabrata 5376 infected in neutropenic ICR/Swiss mouse candidiasis model assessed as suppression of fungal regrowth at 1.25 mg/kg, ip administered 2 hrs postinfection as single dose by time-kill assay. The arrangement: dose 1.25 mg/kg. It counts as functional, organism-based. The gist of the method: as §2

The test system of the next data set is Serum. Description: Fraction unbound in Candida albicans K-1 infected neutropenic ICR/Swiss mouse serum at 1.25 mg/kg, ip administered 2 hrs postinfection as single dose. The settings on record: in vivo. Also noted: dose 1.25 mg/kg, route intraperitoneal. It counts as ADME, organism-based.
Data set [7] has as its system Candida albicans. Briefly: Antifungal activity against Candida albicans K-1 infected in neutropenic ICR/Swiss mouse candidiasis model assessed as […] burden per kidney administered intraperitoneally every 24 hrs up to 4 days measured per 96 hrs. It counts as functional. As to conditions: K-1, Kidney, ip. The gist of the method: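 Neutropenic mice were infected iv with C. albicans K-1 2 h before therapy. Total doses of 1.25, 5, 20, 80 and 320 mg/kg/96 h were split into 1, 2, 4 or 6 ip doses (q96h, q48h, q24h, q16h), three mice per regimen. Effect is the log10 CFU/kidney relative to untreated controls at 96 h. Static and 1-log doses were taken from a Hill model fit.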

In data set [8] the test system is Nakaseomyces glabratus. Briefly: Antifungal activity against Candida glabrata 32930 infected in neutropenic ICR/Swiss mouse candidiasis model assessed as dose required for 1-log10 reduction in […] per kidney administered intraperitoneally every 24 hrs up to 4 days measured per 24 hrs. It counts as functional. A digest of the protocol: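 Neutropenic mice (cyclophosphamide sc on days −4, −1 and +2) were infected iv 2 h before therapy. Five total doses from 0.078 to 20 mg/kg/24 h were given ip q24h for 4 days, three mice per regimen. Kidney CFU were measured at the end of therapy. Static and 1-log-kill doses were derived from a Hill sigmoid dose-effect fit.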

Data set [9] relates to Nakaseomyces glabratus. Briefly: Antifungal activity against Candida glabrata 5376 infected in neutropenic ICR/Swiss mouse candidiasis model assessed as […] burden per kidney administered intraperitoneally every 16 hrs up to 4 days measured per 96 hrs. It counts as functional. As to conditions: Nakaseomyces glabratus, 5376, Kidney, ip. The gist of the method: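 Neutropenic ICR/Swiss mice infected i.v. with the strain; therapy began 2 h later. Total doses of 1.25–320 mg/kg/96 h were given i.p. as 1, 2, 4 or 6 doses (q96h, q48h, q24h, q16h), three mice per regimen. Kidney CFU were counted after 4 days. Effect is the change from untreated controls at the end of therapy.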

Data set [10] has as its system Candida albicans. Description: Antifungal activity against Candida albicans 580 assessed as partial growth inhibition after 24 hrs by CLSI end point method. The settings on record: Candida albicans, 580, 24 h. It counts as functional. The gist of the method:
(§3)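 CLSI M27-A2 broth dilution. Two end points read against the drug-free control well: partial inhibition (CLSI end point) and complete inhibition. Run in duplicate on four separate occasions; value is the mean. Drug stock in DMSO, diluted in 0.9% NaCl.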

The subject of data set [11] is Nakaseomyces glabratus. Description: Antifungal activity against Candida glabrata 513 assessed as partial growth inhibition after 24 hrs by CLSI end point method. It counts as functional. As to conditions: Nakaseomyces glabratus, 513, 24 h. The gist of the method:
(§4)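 Two end points were read against the drug-free control well: partial growth inhibition (the CLSI end point) and complete inhibition. Run in duplicate on four separate occasions; the value is the mean. Drug stock was made in DMSO and diluted in 0.9% NaCl.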

The test system of data set [12] is Nakaseomyces glabratus. Description: Antifungal activity against Candida glabrata 5592 assessed as partial growth inhibition after 24 hrs by CLSI end point method. Format: functional. As to conditions: Nakaseomyces glabratus, 5592, 24 h. A digest of the protocol: as §4
In data set [13] the test system is Nakaseomyces glabratus. Description: Antifungal activity against Candida glabrata 32930 assessed as complete growth inhibition after 24 hrs by CLSI end point method. It counts as functional. As to conditions: Nakaseomyces glabratus, 32930, 24 h. The gist of the method:
as §3

In data set [14] the test system is Nakaseomyces glabratus. Briefly: Antifungal activity against Candida glabrata 513 infected in neutropenic ICR/Swiss mouse candidiasis model assessed as fungal count per kidney administered 2 hrs postinfection measured up to 48 hrs. It counts as functional. The gist of the method: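 Female ICR/Swiss mice (23–27 g) made neutropenic with cyclophosphamide s.c. (150 mg/kg day −4, 100 mg/kg day −1, 100 mg/kg day +2). Infected by tail vein with 0.1 ml inoculum (~6.1 log10 CFU/ml). Kidneys of untreated mice were homogenised and plated on SDA for 24 h at 35°C. Growth over 48 h is given as log10 CFU/kidney.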

A short description of data set [15]: AUC (0 to infinity) in serum of neutropenic ICR/Swiss mouse candidiasis model at 80 mg/kg, ip by reverse-phase high-pressure liquid chromatography. It counts as ADME, organism-based. Also noted: time infinity, dose 80 mg/kg, route intraperitoneal. The gist of the method: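 Single ip dose in 0.2 ml to infected neutropenic mice. Serum from groups of three isoflurane-anaesthetised mice at 1, 4, 8, 12, 24 and 48 h, stored −80°C. Drug measured by reverse-phase HPLC with fluorescence detection against loratadine internal standard (calibration 10–50,000 ng/ml). Noncompartmental analysis; AUC by trapezoidal rule.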

In another data set the test system is Mus musculus. Description: Cmax in serum of neutropenic ICR/Swiss mouse candidiasis model at 20 mg/kg, ip up to 4 hrs by reverse-phase high-pressure liquid chromatography. It counts as ADME, organism-based. The arrangement: dose 20 mg/kg, route intraperitoneal. The settings on record: in vivo. The gist of the method: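 Infected neutropenic ICR/Swiss mice given single ip doses (5, 20 or 80 mg/kg; 0.2 ml); serum from three isoflurane-anaesthetised mice at 1, 4, 8, 12, 24 and 48 h, stored at −80°C, assayed by reverse-phase HPLC with fluorescence detection, loratadine internal standard, linear 10–50,000 ng/ml. Noncompartmental analysis; half-life by nonlinear least squares.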

Data set [16] has as its system Nakaseomyces glabratus. Briefly: Antifungal activity against Candida glabrata 5376 infected in neutropenic ICR/Swiss mouse candidiasis model assessed as dose required to maintain […] of 3.71 +/- 0.21 log10CFU per kidney administered intraperitoneally once every 96 hrs measured per 96 hrs.

The term ED50 denotes the dose at which the effect has come halfway, by size or by number of responders. As a reminder, the MIC is the lowest concentration found to suppress growth. Broadly, the AUC(0-inf) is total exposure, with the tail of the curve extrapolated. High values mean more exposure, low ones less exposure. A word on the Cmax: it is the peak of the concentration-time curve.

Turning to `CCCCCOc1ccc(-c2ccc(-c3ccc(C(=O)N[C@H]4C[C@@H](O)[C@@H](O)NC(=O)[C@@H]5[C@@H](O)[C@@H](C)CN5C(=O)[C@H]([C@@H](C)O)NC(=O)[C@H]([C@H](O)[C@@H](O)c5ccc(O)cc5)NC(=O)[C@@H]5C[C@@H](O)CN5C(=O)[C@H]([C@@H](C)O)NC4=O)cc3)cc2)cc1` [ANIDULAFUNGIN] ({pTerphenylCO(4''-OnC5H11)}-[Orn(4R-OH,5R-OH)]T[Hyp][hTyr(3S-OH,4S-OH)]T[Pro(3S-OH,4S-Me)]; lactam 1-C), the result with Candida albicans [1], with Candida albicans [4], with Candida albicans [5] and in the data set with Nakaseomyces glabratus [6] was Active. Further, the Activity in the data set on Nakaseomyces glabratus [2] was 1.97 mg/kg; in the data set on Nakaseomyces glabratus [3], 3.57 mg/kg; with Nakaseomyces glabratus [8], 3.31 mg/kg; with Nakaseomyces glabratus [16] it was 9.06 mg/kg. Further, in the data set with Serum, the Fu was determined as 1%. The 50% effective dose (ED50) in the data set with Candida albicans [7] was 3.5 mg/kg; with Nakaseomyces glabratus [9], 26.3 mg/kg. The MIC in the data set on Candida albicans [10] is 0.015 µg/mL (≈ 0.0132 µM); in the data set on Nakaseomyces glabratus [11], 0.06 µg/mL (≈ 0.0526 µM); with Nakaseomyces glabratus [12] it was 0.06 µg/mL (≈ 0.0526 µM); with Nakaseomyces glabratus [13], 0.12 µg/mL (≈ 0.105 µM). Also, the log10cfu in the data set on Nakaseomyces glabratus [14] was found to be 2.43. The AUC(0-inf) in data set [15] came out at 1980 µg·h/mL. The same molecule registered a Cmax in the data set with Mus musculus of 0.024 mg/mL.
